# According to ChEMBL document CHEMBL4396876, “Antisulfatase, Osteogenic, and Anticancer Activities of Steroid Sulfatase Inhibitor EO-33 in Mice” (J Med Chem, 2019):
# What was measured:
# Mus musculus [1] = test: Osteogenic activity in ovariectomized-induced C57BL/6 mouse model of osteoporosis assessed as recovery of tibia calcium content at 5 ug/kg, sc treated for 70 days by Triple Quad ICP-MS analysis relative to control; type: functional
# In short: (§1)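 Female C57BL/6 mice (63–70 days) ovariectomized under isoflurane; sham controls kept. 8/group, dosed SC in 0.1 mL MC:EtOH (92:8) for 70 days. Tibias excised and weighed (mg/g body weight). Calcium measured by ICP-MS after calcination at 600 °C for 6 h and HNO3 microwave digestion; expressed as mg/g tibia.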
# Mus musculus [2] = test: Osteogenic activity in ovariectomized-induced C57BL/6 mouse model of osteoporosis assessed as recovery of tibia weight at 5 ug/kg, sc treated for 70 days relative to control; type: functional; in short: as §1
# Mus musculus [3] = test: (§2) In vivo inhibition of STS in ovariectomized Balb/c mouse assessed as reduction in E1S-stimulated uterus weight at 5 mg/kg, sc administered once daily starting from day 2 to day 10 using MC/EtOH formulation and E1S addition on day 5 to 10 measured on day 11 relative to control; type: functional
# In short: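 Female Balb/c mice (15–20 g) ovariectomized under isoflurane, 5/group. Inhibitor given SC in 0.1 mL MC:EtOH (92:8) on days 2–10. E1S (2 µg/mouse, BID) or E1 (0.06 µg/mouse, ID) given SC on days 5–10. Vehicle controls included. Uterus dissected and weighed on day 11. Means ± SEM.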
# Mus musculus [4] = test: as §2, with “Ex” for “In”, “mouse liver homogenates” for “mouse”, “transformation of [3H]-E1S into [3H]-E1” for “E1S-stimulated uterus weight”, “11 by liquid scintillation counting method” for “11”; type: functional
# In short: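 Livers collected on day 11 from the OVX Balb/c uterotrophic protocol and homogenized in cold pH 7.4 phosphate buffer with protease inhibitors. 2000 g supernatant, 100 or 500 µg protein, incubated with [3H]-E1S/E1S (final 1 µM) in PBS for 2 h at 37 °C. Xylene extraction, then scintillation counting of both phases. Result given as % E1 formed. Triplicate.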
# [5] = Drug level in Balb/c mouse treated with 2-{[4-({(Furan-2-ylmethyl)[(5-methylthiophen-2-yl)-methyl]amino}methyl)phenyl]carbonyl}-1,2,3,4-tetrahydroisoquinolin-7-yl Sulfamate assessed as metabolite formation at 30 mg/kg, po administered via gavage as single dose using MC/EtOH formulation by LC-MS/MS analysis; type: ADME, organism-based; conditions: in vivo
# In short: (§3)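 Phenol metabolite EO-29 measured by LC-MS/MS in plasma of female Balb/c mice fasted 8 h, then given a single 30 mg/kg dose of the sulfamate in MC:EtOH (92:8), 0.1 mL, SC or by gavage. Sampled at 1, 3, 7, 12 and 24 h by cardiac puncture (2–3 mice/group).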
# [6] = Drug level in Balb/c mouse treated with 2-{[4-({(Furan-2-ylmethyl)[(5-methylthiophen-2-yl)-methyl]amino}methyl)phenyl]carbonyl}-1,2,3,4-tetrahydroisoquinolin-7-yl Sulfamate assessed as metabolite formation at 30 mg/kg, sc administered as single dose using MC/EtOH formulation by LC-MS/MS analysis; type: ADME, organism-based; conditions: in vivo; in short: as §3
# [7] = Hepatotoxicity in ovariectomized-induced C57BL/6 mouse model of osteoporosis assessed as effect on liver weight at 1 mg/kg, sc administered 6 days per week for 70 days measured post last dose by necropsy analysis; type: toxicity, organism-based; conditions: in vivo
# Mus musculus [8] = test: Osteogenic activity in ovariectomized-induced C57BL/6 mouse model of osteoporosis assessed as recovery of tibia weight at 1 mg/kg, sc administered 6 days per week for 70 days relative to control; type: functional; in short: as §1
# [9] = Toxicity in ovariectomized-induced C57BL/6 mouse model of osteoporosis assessed as effect on body weight at 1 mg/kg, sc administered 6 days per week for 70 days measured post last dose; type: organism-based; conditions: in vivo
# In short: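 Female C57BL/6 mice, 63-70 days old, ovariectomized under isoflurane (sham-operated controls), randomized by weight into groups of 8. Treated SC in 0.1 mL MC:EtOH (92:8) over 70 days; sham and OVX controls received vehicle alone. Mice weighed at the end of the protocol before necropsy.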
# Mus musculus [10] = test: Estrogenic activity in ovariectomized-induced C57BL/6 mouse model of osteoporosis assessed as stimulation of uterus weight at 1 mg/kg, sc administered 6 days per week for 70 days measured post last dose by necropsy analysis; type: ADME, organism-based; conditions: in vivo
# Mus musculus [11] = test: Osteogenic activity in ovariectomized-induced C57BL/6 mouse model of osteoporosis assessed as recovery of tibia calcium content at 1 mg/kg, sc administered 6 days per week for 70 days by Triple Quad ICP-MS analysis relative to control; type: functional; in short: as §1
smiles,measurement,setting,value
C[C@]12CC[C@@H]3c4ccc(O)cc4CC[C@H]3[C@@H]1CC[C@@H]2O [ESTRADIOL],Activity,Mus musculus [1],100%
same,Activity,Mus musculus [2],100%
COc1cc2c(cc1OS(N)(=O)=O)CC[C@@H]1[C@@H]2CC[C@@]2(C)[C@H]1CC[C@@]2(O)Cc1ccccc1,inhibition in vivo at 5 mg/kg,Mus musculus [3],71%
same,inhibition in vivo at 5 mg/kg,Mus musculus [4],100%
Cc1ccc(CN(Cc2ccc(C(=O)N3CCc4ccc(O)cc4C3)cc2)Cc2ccco2)s1,Drug metabolism,[5],Metabolite_Detected
same,Drug metabolism,[6],Metabolite_Detected
O=C(c1ccc(OCCN2CCCCC2)cc1)c1c(-c2ccc(O)cc2)sc2cc(O)ccc12 [RALOXIFENE],Activity,[7],Non-Toxic
same,Activity,Mus musculus [8],100%
same,Activity,[9],Non-Toxic
same,Activity,Mus musculus [10],Toxic
same,Activity,Mus musculus [11],100%
